In brackets after ≈: the same amount, converted by molar mass.
Assays:
Format in all cases: functional
[1] = tested on: Mycobacterium tuberculosis; assay: Antitubercular activity against extensively drug resistant Mycobacterium tuberculosis TF274 by microplate Alamar Blue assay
In short: (§1)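 Mycobacterium tuberculosis strains were used: H37Rv, and clinical strains from KwaZulu-Natal (MDR KZN494 and V2475; XDR TF274 and R506). Growth was read by microplate Alamar Blue assay. MIC is the lowest drug concentration giving at least a 90% reduction of the bacterial growth signal. Values are the average of three individual measurements.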

[2] = tested on: Mycobacterium tuberculosis; assay: Antitubercular activity against extensively drug resistant Mycobacterium tuberculosis R506 by microplate Alamar Blue assay; in short: as §1
[3] = tested on: Mycobacterium tuberculosis; assay: Antitubercular activity against extensively drug resistant Mycobacterium tuberculosis V2475 by microplate Alamar Blue assay
[4] = tested on: Mycobacterium tuberculosis; assay: Antitubercular activity against multi drug resistant Mycobacterium tuberculosis KZN494 by microplate Alamar Blue assay; in short: as §1

Row | SMILES | MIC90 [1] [µM] | MIC90 [2] [µM] | MIC90 [3] [µM] | MIC90 [4] [µM]
1 | Cc1cc(C)c2cc(C(=O)NC3CCCCCCC3)[nH]c2c1 | 0.026 (≈ 0.00776 µg/mL) | 0.0067 (≈ 0.002 µg/mL) |  | 
2 | Cc1cc(C)c2cc(C(=O)NC3CCCCCC3)[nH]c2c1 | 0.055 (≈ 0.0156 µg/mL) | 0.055 (≈ 0.0156 µg/mL) | 0.11 (≈ 0.0313 µg/mL) | 0.11 (≈ 0.0313 µg/mL)
3 | Cc1cc(C)c2cc(C(=O)NC3CCCCC3)[nH]c2c1 | 0.46 (≈ 0.124 µg/mL) | 0.46 (≈ 0.124 µg/mL) | 0.93 (≈ 0.251 µg/mL) | 3.7 (≈ 1 µg/mL)
